# Source: ChEMBL document CHEMBL2021897, “Synthesis and SAR of 1,3-thiazolyl thiophene and pyridine derivatives as potent, orally active and S1P₃-sparing S1P₁ agonists” (Bioorg Med Chem Lett, 2012)
# The source made the active and inactive calls. No cut-off for these calls is given here.
# Tests used:
# [1] = target: Sphingosine 1-phosphate receptor 3 (Homo sapiens, UniProt Q99500); test: Agonist activity at human S1P3 receptor by [S35]GTPgammaS binding assay; type: functional
# Method in brief: (§1)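 GTPγS binding at human S1P1 and S1P3 receptors. EC50 is the mean of two experimental determinations.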
# [2] = target: Sphingosine 1-phosphate receptor 1 (Homo sapiens, UniProt P21453); test: Agonist activity at human S1P1 receptor by [S35]GTPgammaS binding assay; type: functional; method in brief: as §1
# Sequence of Sphingosine 1-phosphate receptor 1 (P21453 whole entry): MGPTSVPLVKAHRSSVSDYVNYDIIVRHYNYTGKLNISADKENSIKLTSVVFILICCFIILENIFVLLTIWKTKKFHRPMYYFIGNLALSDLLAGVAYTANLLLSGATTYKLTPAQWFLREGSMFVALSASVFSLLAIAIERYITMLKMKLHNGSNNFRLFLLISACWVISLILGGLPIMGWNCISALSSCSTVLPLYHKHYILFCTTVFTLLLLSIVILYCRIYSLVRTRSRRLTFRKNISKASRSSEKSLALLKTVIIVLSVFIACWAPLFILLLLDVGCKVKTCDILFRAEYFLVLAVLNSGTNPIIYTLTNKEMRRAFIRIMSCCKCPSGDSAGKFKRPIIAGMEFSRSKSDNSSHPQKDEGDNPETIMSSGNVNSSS
# Rattus norvegicus [3] = test: Immunosuppressive activity in LEW rat transplanted with spleen cells of WKAH rat assessed as inhibition of enlargement of draining popliteal lymph node at 1 mg/kg, po qd for 4 days; type: functional; settings: for inhibition in vivo at 1 mg/kg: 96 h
# Method in brief: (§2)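 Spleen cells from WKAH rats were injected into the footpads of LEW rats to induce draining popliteal lymph node enlargement. Dosing was oral, once daily for four days from the day of cell injection (day 0). Lymph node weight was measured on day 4. Values are the mean of five rats; ID50 is derived from at least three doses.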
# [4] = Clearance in cynomolgus monkey at 0.5 mg/kg, iv; type: ADME, organism-based, Macaca fascicularis; set-up: dose 0.5 mg/kg, route intravenous; settings: in vivo
# Method in brief: (§3)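 Single iv administration to Lewis rats at 1.0 mg/kg (n = 2) or cynomolgus monkeys at 0.5 mg/kg (n = 2), with clearance and volume of distribution derived.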
# [5] = Cmax in cynomolgus monkey at 0.5 mg/kg, po; type: ADME, organism-based, Macaca fascicularis; set-up: dose 0.5 mg/kg, route oral; settings: in vivo
# Method in brief: (§4)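 Single oral dose in Lewis rats (n = 4) or cynomolgus monkeys (n = 2), with plasma parameters derived. Bioavailability was calculated against iv dosing at 1.0 mg/kg in rats (n = 2) and 0.5 mg/kg in monkeys (n = 2).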
# [6] = Half life in cynomolgus monkey at 0.5 mg/kg, po; type: ADME, organism-based, Macaca fascicularis; set-up: dose 0.5 mg/kg, route oral; settings: in vivo; method in brief: as §4
# Rattus norvegicus [7] = test: Immunosuppressive activity in po dosed LEW rat transplanted with spleen cells of WKAH rat assessed as inhibition of enlargement of draining popliteal lymph node administered qd for 4 days; type: functional; settings: 96 h, read-out: ID50 (the source's name); method in brief: as §2
# [8] = Volume of distribution in cynomolgus monkey at 0.5 mg/kg, iv; type: ADME, organism-based, Macaca fascicularis; set-up: dose 0.5 mg/kg, route intravenous; settings: in vivo; method in brief: as §3
# [9] = Oral bioavailability in cynomolgus monkey at 0.5 mg/kg; type: ADME, organism-based, Macaca fascicularis; settings: in vivo; method in brief: as §4
# [10] = AUC (0 to infinity) in cynomolgus monkey at 0.5 mg/kg, po; type: ADME, organism-based, Macaca fascicularis; set-up: time infinity, dose 0.5 mg/kg, route oral; settings: plasma; method in brief: as §4
# [11] = Tmax in cynomolgus monkey at 0.5 mg/kg, po; type: ADME, organism-based, Macaca fascicularis; set-up: dose 0.5 mg/kg, route oral; settings: in vivo; method in brief: as §4
# [12] = target: T1, Peroxisome proliferator-activated receptor alpha (Homo sapiens) (UniProt Q07869); test: Agonist activity at PPARalpha; type: functional
# T1 sequence (whole entry): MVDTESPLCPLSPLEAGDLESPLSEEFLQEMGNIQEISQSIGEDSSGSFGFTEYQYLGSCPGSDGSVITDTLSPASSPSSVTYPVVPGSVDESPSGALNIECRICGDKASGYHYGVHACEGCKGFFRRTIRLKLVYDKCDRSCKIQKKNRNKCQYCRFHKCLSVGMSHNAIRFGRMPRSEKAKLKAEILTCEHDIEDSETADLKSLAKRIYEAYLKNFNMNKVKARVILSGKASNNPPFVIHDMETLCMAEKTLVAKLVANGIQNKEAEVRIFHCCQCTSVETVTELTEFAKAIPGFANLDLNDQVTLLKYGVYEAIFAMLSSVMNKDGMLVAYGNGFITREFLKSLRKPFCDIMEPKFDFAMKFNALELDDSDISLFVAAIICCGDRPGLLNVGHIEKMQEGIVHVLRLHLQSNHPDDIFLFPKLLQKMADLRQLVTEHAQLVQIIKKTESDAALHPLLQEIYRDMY
# [13] = Half life in cynomolgus monkey at 1 mg/kg, po; type: ADME, organism-based, Macaca fascicularis; set-up: dose 1 mg/kg, route oral; settings: in vivo; method in brief: as §4
# [14] = Cmax in Lewis rat at 3 mg/kg, po; type: ADME, organism-based; set-up: dose 3 mg/kg, route oral; settings: in vivo; method in brief: as §4
# [15] = Tmax in Lewis rat at 3 mg/kg, po; type: ADME, organism-based; set-up: dose 3 mg/kg, route oral; settings: in vivo; method in brief: as §4
# [16] = Stability of the compound in presence of enterobacteria from rat cecal contents under anaerobic condition at 3 to 30 uM after 24 hrs; type: ADME
# Method in brief: (§5)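 Compound solutions at 3.0 and 30 µM were exposed to anaerobic enterobacterial culture fluid from rat cecal contents or monkey feces, grown in prereduced PYF broth, with broth alone as control. Percent compound remaining was traced at 24 and 48 h.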
# [17] = Stability of the compound in presence of enterobacteria from rat cecal contents under anaerobic condition at 3 to 30 uM after 48 hrs; type: ADME; method in brief: as §5
# [18] = Volume of distribution in Lewis rat at 1 mg/kg, iv; type: ADME, organism-based; set-up: dose 1 mg/kg, route intravenous; settings: in vivo; method in brief: as §3
# [19] = Oral bioavailability in Lewis rat at 3 mg/kg; type: ADME, organism-based; settings: in vivo; method in brief: as §4
# [20] = Clearance in Lewis rat at 1 mg/kg, iv; type: ADME, organism-based; set-up: dose 1 mg/kg, route intravenous; settings: in vivo; method in brief: as §3
# [21] = AUC (0 to infinity) in Lewis rat at 3 mg/kg, po; type: ADME, organism-based; set-up: dose 3 mg/kg, route oral, time infinity; settings: plasma; method in brief: as §4
# [22] = Cmax in cynomolgus monkey at 1 mg/kg, po; type: ADME, organism-based, Macaca fascicularis; set-up: dose 1 mg/kg, route oral; settings: in vivo; method in brief: as §4
# [23] = Half life in Lewis rat at 3 mg/kg, po; type: ADME, organism-based; set-up: dose 3 mg/kg, route oral; settings: in vivo; method in brief: as §4
# [24] = Oral bioavailability in cynomolgus monkey at 1 mg/kg; type: ADME, organism-based, Macaca fascicularis; settings: in vivo; method in brief: as §4
# [25] = Stability of the compound in presence of enterobacteria from monkey feces contents under anaerobic condition at 3 to 30 uM after 24 hrs; type: ADME, tissue-based; method in brief: as §5
# [26] = Tmax in cynomolgus monkey at 1 mg/kg, po; type: ADME, organism-based, Macaca fascicularis; set-up: dose 1 mg/kg, route oral; settings: in vivo; method in brief: as §4
# [27] = Stability of the compound in presence of enterobacteria from monkey feces contents under anaerobic condition at 3 to 30 uM after 48 hrs; type: ADME, tissue-based; method in brief: as §5
# [28] = AUC (0 to infinity) in cynomolgus monkey at 1 mg/kg, po; type: ADME, organism-based, Macaca fascicularis; set-up: time infinity, dose 1 mg/kg, route oral; settings: plasma; method in brief: as §4
# Rattus norvegicus [29] = test: Drug metabolism in po dosed rat plasma assessed as formation of 4-phenoxy benzoic acid; type: ADME, organism-based; settings: in vivo
# Homo sapiens = organism: Homo sapiens; test: Selectivity ratio of EC50 for human S1P3 receptor to EC50 for human S1P1 receptor
# Sequence of Sphingosine 1-phosphate receptor 3 (Q99500 whole entry): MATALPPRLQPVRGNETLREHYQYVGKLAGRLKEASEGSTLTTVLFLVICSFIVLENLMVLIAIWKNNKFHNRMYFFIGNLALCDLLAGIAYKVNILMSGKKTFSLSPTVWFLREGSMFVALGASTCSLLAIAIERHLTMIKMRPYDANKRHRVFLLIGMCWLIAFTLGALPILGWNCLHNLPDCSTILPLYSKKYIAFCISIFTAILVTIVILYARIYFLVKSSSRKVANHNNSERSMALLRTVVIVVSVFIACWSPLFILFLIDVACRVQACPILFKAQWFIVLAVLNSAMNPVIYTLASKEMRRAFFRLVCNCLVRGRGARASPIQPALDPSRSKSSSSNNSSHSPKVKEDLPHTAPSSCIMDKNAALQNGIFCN
Structure (SMILES),EC50 [1],EC50 [2],inhibition in vivo at 1 mg/kg (Rattus norvegicus [3]),ED50 (Rattus norvegicus [7]),also measured
CCc1cc(CN2CC(C(=O)O)C2)sc1-c1ncc(-c2ccc(Oc3ccccc3)cc2)o1,> 20000 nM,90 nM,–,–,–
CCc1cc(CN2CC(C(=O)O)C2)sc1-c1ncc(-c2ccc(OC(C)C)c(Cl)c2)s1,> 20000 nM,3.2 nM,54%,–,–
CCc1cc(CN2CC(C(=O)O)C2)sc1-c1cnc(-c2ccc(Oc3ccccc3)cc2)o1,> 20000 nM,300 nM,–,–,–
CCc1cc(-c2cnc(-c3ccc(CN4CC(C(=O)O)C4)nc3CC)s2)ccc1OC(C)C,> 20000 nM,4 nM,–,0.49 mg/kg,clearance [4]: 1.75 mL/min/kg; Cmax [5]: 150 ng/mL; half-life [6]: 16.7 h; Vd [8]: 1.46 L/kg; bioavailability [9]: 75.4%; AUC(0-inf) [10]: 3730 ng·h/mL; Tmax [11]: 5 h
CCc1cc(CN2CC(C(=O)O)C2)sc1-c1ncc(-c2ccc(O[C@H](C)CC)c(C)c2)s1,> 20000 nM,8 nM,27%,–,–
CCc1cc(CN2CC(C(=O)O)C2)sc1-c1ncc(-c2ccc(OC(C)C)c(F)c2)s1,> 20000 nM,5.8 nM,–,0.48 mg/kg,–
CCc1nc(CN2CC(C(=O)O)C2)ccc1-c1ncc(-c2ccc(OC(C)C)c(C)c2)s1,> 20000 nM,5.5 nM,39%,–,–
CCCc1cc(-c2cnc(-c3sc(CN4CC(C(=O)O)C4)cc3CC)s2)ccc1OC(C)C,400 nM,1.1 nM,73%,–,–
CCc1cc(CN2CC(C(=O)O)C2)sc1-c1ncc(-c2ccc(O[C@@H](C)CC)c(C)c2)s1,> 20000 nM,6 nM,–,0.32 mg/kg,–
CCc1cc(CN2CC(C(=O)O)C2)sc1-c1ncc(-c2ccc(OC(C)C)cc2)s1,> 20000 nM,10 nM,52%,–,–
CCc1cc(CN2CC(C(=O)O)C2)sc1-c1cnc(-c2ccc(OC(C)C)c(C)c2)s1,> 20000 nM,11 nM,–,0.19 mg/kg,–
CCc1cc(CN2CC(C(=O)O)C2)sc1-c1ncc(-c2ccc(OC(C)C)c(C(C)C)c2)s1,> 20000 nM,1.3 nM,–,0.53 mg/kg,–
O=C(O)c1ccc(Oc2ccccc2)cc1,–,–,–,–,Activity [12]: Active
CCc1cc(CN2CC(C(=O)O)C2)sc1-c1ncc(-c2ccc(OC(C)C)c(C)c2)s1,> 20000 nM,3.4 nM,–,0.07 mg/kg,clearance [4]: 2 mL/min/kg; half-life [13]: 7.2 h; Cmax [14]: 340 ng/mL; Tmax [15]: 5 h; Stability [16]: Stable; Stability [17]: Stable; Vd [18]: 5.37 L/kg; Vd [8]: 0.89 L/kg; bioavailability [19]: 70.6%; clearance [20]: 6.72 mL/min/kg; AUC(0-inf) [21]: 5140 ng·h/mL; Cmax [22]: 630 ng/mL; half-life [23]: 11.5 h; bioavailability [24]: > 90%; Stability [25]: Stable; Tmax [26]: 4 h; Stability [27]: Stable; AUC(0-inf) [28]: 8690 ng·h/mL
CCc1cc(CN2CC(C(=O)O)C2)sc1-c1cc(-c2ccc(Oc3ccccc3)cc2)no1,> 20000 nM,15 nM,–,–,inhibition (Rattus norvegicus [3]): inactive
CCc1cc(-c2ncc(-c3ccc(CN4CC(C(=O)O)C4)nc3CC)s2)ccc1CC(C)C,> 20000 nM,5.4 nM,–,0.74 mg/kg,–
CCc1cc(CN2CC(C(=O)O)C2)sc1-c1cnc(-c2ccc(Oc3ccccc3)cc2)s1,> 20000 nM,35 nM,25%,–,–
CCc1cc(-c2cnc(-c3sc(CN4CC(C(=O)O)C4)cc3CC)s2)ccc1OC(C)C,> 20000 nM,3.4 nM,–,0.16 mg/kg,–
CCc1cc(CN2CC(C(=O)O)C2)sc1-c1nnc(-c2ccc(Oc3ccccc3)cc2)s1,> 20000 nM,25 nM,–,–,inhibition (Rattus norvegicus [3]): inactive
CCc1nc(CN2CC(C(=O)O)C2)ccc1-c1cnc(-c2ccc(OC(C)C)c(C)c2)s1,> 20000 nM,2.8 nM,17%,–,–
CCc1cc(CN2CC(C(=O)O)C2)sc1-c1nnc(-c2ccc(Oc3ccccc3)cc2)o1,> 20000 nM,54 nM,–,–,–
CCc1nc(CN2CC(C(=O)O)C2)ccc1-c1cnc(-c2ccc(CC(C)C)c(C)c2)s1,> 20000 nM,4.1 nM,–,0.64 mg/kg,–
CCc1cc(CN2CC(C(=O)O)C2)sc1-c1noc(-c2ccc(Oc3ccccc3)cc2)n1,> 20000 nM,–,–,0.41 mg/kg,Stability [16]: Unstable; Stability [17]: Unstable; Drug metabolism (Rattus norvegicus [29]): Active; Stability [25]: Unstable; Stability [27]: Unstable
CCc1cc(CN2CC(C(=O)O)C2)sc1-c1ncc(-c2ccc(Oc3ccccc3)cc2)s1,> 20000 nM,4.5 nM,42%,–,Ratio EC50 (Homo sapiens): > 4400
CCc1cc(CN2CC(C(=O)O)C2)sc1-c1ncc(-c2ccc(C(C)C)c(C)c2)s1,> 20000 nM,3.5 nM,–,1.07 mg/kg,–
CCc1cc(CN2CC(C(=O)O)C2)sc1-c1cc(-c2ccc(Oc3ccccc3)cc2)on1,> 20000 nM,22 nM,2%,–,–
